System: Human immunodeficiency virus 1
Assay: Antiviral activity against HIV1 harboring reverse transcriptase K103N mutant infected in human MT4 cells assessed as inhibition of viral replication after 5 days by MTT assay
Format: functional, organism-based
Conditions: Human immunodeficiency virus 1, MT4, 120 h

In order of rising EC50:
1. Cc1cn([C@H]2C[C@H](N=[N+]=[N-])[C@@H](CO)O2)c(=O)[nH]c1=O [ZIDOVUDINE]  8 nM
2. CC(=O)Cn1cc(CNC(=O)c2cnc(Nc3ccc(C#N)cc3)cc2Oc2c(C)cc(C)cc2C)nn1  260 nM
3. CC(C)Nc1cccnc1N1CCN(C(=O)c2cc3cc(NS(C)(=O)=O)ccc3[nH]2)CC1 [DELAVIRDINE]  3000 nM

System: not listed separately
Assay: Selectivity index, ratio of CC50 for human MT4 cells to EC50 for HIV1 harboring reverse transcriptase K103N mutant
Format: toxicity
Conditions: read-out: Ratio CC50/EC50
Procedure, shortened: (§1)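 SI is CC₅₀ divided by EC₅₀, both by MTT after 5 days in MT-4 cells. CC₅₀ comes from mock-infected cultures run in parallel and is the concentration reducing their viability by 50%. EC₅₀ comes from cultures infected with the given mutant strain at 100–300 CCID₅₀.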

With `CC(=O)Cn1cc(CNC(=O)c2cnc(Nc3ccc(C#N)cc3)cc2Oc2c(C)cc(C)cc2C)nn1` the selectivity ratio was 73.

System: Human immunodeficiency virus 1
Assay: Resistance factor, ratio of EC50 for HIV1 harboring reverse transcriptase Y181C mutant to EC50 for wild-type HIV-1 3B
Format: functional
Conditions: not given
Procedure, shortened: (§2)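 Resistance fold is EC₅₀ against the mutant strain divided by EC₅₀ against WT IIIB. Both EC₅₀ values come from the 5-day MTT protection assay in MT-4 cells infected with 100–300 CCID₅₀ of virus.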

In order of falling “Ratio EC50” value:
1. CC(C)Nc1cccnc1N1CCN(C(=O)c2cc3cc(NS(C)(=O)=O)ccc3[nH]2)CC1 [DELAVIRDINE]  64.7
2. CC(=O)Cn1cc(CNC(=O)c2cnc(Nc3ccc(C#N)cc3)cc2Oc2c(C)cc(C)cc2C)nn1  5.5

System: Human immunodeficiency virus 1
Assay: Resistance factor, ratio of EC50 for HIV1 harboring reverse transcriptase E138K mutant to EC50 for wild-type HIV-1 3B
Format: functional
Conditions: not given
Procedure, shortened: as §2

In order of rising “Ratio EC50” value:
1. CC(=O)Cn1cc(CNC(=O)c2cnc(Nc3ccc(C#N)cc3)cc2Oc2c(C)cc(C)cc2C)nn1  0.9
2. CC(C)Nc1cccnc1N1CCN(C(=O)c2cc3cc(NS(C)(=O)=O)ccc3[nH]2)CC1 [DELAVIRDINE]  1.3

System: not listed separately
Assay: Selectivity index, ratio of CC50 for human MT4 cells to EC50 for HIV1 harboring reverse transcriptase L100I mutant
Format: toxicity
Conditions: read-out: Ratio CC50/EC50
Procedure, shortened: as §1

Compound `CC(=O)Cn1cc(CNC(=O)c2cnc(Nc3ccc(C#N)cc3)cc2Oc2c(C)cc(C)cc2C)nn1` has a selectivity ratio of 19.

System: not listed separately
Assay: Selectivity index, ratio of CC50 for human MT4 cells to EC50 for wild-type HIV1 3B
Format: toxicity
Conditions: read-out: Ratio CC50/EC50
Procedure, shortened: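 Wild-type HIV-1 IIIB at 100–300 CCID50 added to MT-4 cells with compound, with mock-infected wells in parallel. MTT viability was read at day 5. […] SI = CC50/EC50.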

Work on `CC(=O)Cn1cc(CNC(=O)c2cnc(Nc3ccc(C#N)cc3)cc2Oc2c(C)cc(C)cc2C)nn1` yielded a selectivity ratio of 670.

System: not listed separately
Assay: Selectivity index, ratio of CC50 for human MT4 cells to EC50 for HIV1 harboring reverse transcriptase F227L/V106A mutant
Format: toxicity
Conditions: read-out: Ratio CC50/EC50
Procedure, shortened: as §1

`CC(=O)Cn1cc(CNC(=O)c2cnc(Nc3ccc(C#N)cc3)cc2Oc2c(C)cc(C)cc2C)nn1` showed a selectivity ratio of 33.

System: Human immunodeficiency virus 1
Assay: Antiviral activity against wild-type HIV-1 3B infected in human MT4 cells assessed as inhibition of viral replication after 5 days by MTT assay
Format: functional, organism-based
Conditions: Human immunodeficiency virus 1, 3B, MT4, 120 h

In order of rising EC50:
1. CC(=O)Cn1cc(CNC(=O)c2cnc(Nc3ccc(C#N)cc3)cc2Oc2c(C)cc(C)cc2C)nn1  29 nM
2. CC(C)Nc1cccnc1N1CCN(C(=O)c2cc3cc(NS(C)(=O)=O)ccc3[nH]2)CC1 [DELAVIRDINE]  38 nM

System: Human immunodeficiency virus 1
Assay: Antiviral activity against HIV1 harboring reverse transcriptase Y188L mutant infected in human MT4 cells assessed as inhibition of viral replication after 5 days by MTT assay
Format: functional, organism-based
Conditions: Human immunodeficiency virus 1, MT4, 120 h
Procedure, shortened: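 MT-4 cells in exponential growth, resuspended into wells holding HIV-1 stock (IIIB, RES056 K103N/Y181C, F227L/V106A, L100I, K103N, E138K, Y181C or Y188L) at 100–300 CCID₅₀, or into mock-infected wells. Viability read by MTT reduction to formazan, measured spectrophotometrically 5 days post-infection. EC₅₀ is the concentration giving 50% protection against virus-induced cytotoxicity.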

In order of rising EC50:
1. CC(C)Nc1cccnc1N1CCN(C(=O)c2cc3cc(NS(C)(=O)=O)ccc3[nH]2)CC1 [DELAVIRDINE]  840 nM
2. CC(=O)Cn1cc(CNC(=O)c2cnc(Nc3ccc(C#N)cc3)cc2Oc2c(C)cc(C)cc2C)nn1  3200 nM

System: Human immunodeficiency virus 1
Assay: Antiviral activity against HIV-1 RES056 harboring reverse transcriptase K103N/Y181C double mutant infected in human MT4 cells assessed as inhibition of viral replication after 5 days by MTT assay
Format: functional, organism-based
Conditions: Human immunodeficiency virus 1, RES056, MT4, 120 h

In order of rising EC50:
1. Cc1cn([C@H]2C[C@H](N=[N+]=[N-])[C@@H](CO)O2)c(=O)[nH]c1=O [ZIDOVUDINE]  11 nM
2. CC(=O)Cn1cc(CNC(=O)c2cnc(Nc3ccc(C#N)cc3)cc2Oc2c(C)cc(C)cc2C)nn1  2210 nM

System: not listed separately
Assay: Selectivity index, ratio of CC50 for human MT4 cells to EC50 for HIV1 harboring reverse transcriptase Y181C mutant
Format: toxicity
Conditions: read-out: Ratio CC50/EC50
Procedure, shortened: as §1

`CC(=O)Cn1cc(CNC(=O)c2cnc(Nc3ccc(C#N)cc3)cc2Oc2c(C)cc(C)cc2C)nn1` showed a selectivity ratio of 123.

System: Human immunodeficiency virus 1
Assay: Resistance factor, ratio of EC50 for HIV1 harboring reverse transcriptase L100I mutant to EC50 for wild-type HIV-1 3B
Format: functional
Conditions: not given
Procedure, shortened: as §2

In order of falling “Ratio EC50” value:
1. CC(C)Nc1cccnc1N1CCN(C(=O)c2cc3cc(NS(C)(=O)=O)ccc3[nH]2)CC1 [DELAVIRDINE]  66.8
2. CC(=O)Cn1cc(CNC(=O)c2cnc(Nc3ccc(C#N)cc3)cc2Oc2c(C)cc(C)cc2C)nn1  34.5

System: not listed separately
Assay: Selectivity index, ratio of CC50 for human MT4 cells to EC50 for HIV1 harboring reverse transcriptase E138K mutant
Format: toxicity
Conditions: read-out: Ratio CC50/EC50
Procedure, shortened: as §1

Compound `CC(=O)Cn1cc(CNC(=O)c2cnc(Nc3ccc(C#N)cc3)cc2Oc2c(C)cc(C)cc2C)nn1` has a selectivity ratio of 756.

System: not listed separately
Assay: Selectivity index, ratio of CC50 for human MT4 cells to EC50 for HIV-1 RES056 harboring reverse transcriptase K103N/Y181C double mutant infected in human MT4 cells
Format: toxicity, cell-based
Conditions: read-out: Ratio CC50/EC50
Procedure, shortened: as §1

`CC(=O)Cn1cc(CNC(=O)c2cnc(Nc3ccc(C#N)cc3)cc2Oc2c(C)cc(C)cc2C)nn1` gave a selectivity ratio of 9.

System: not listed separately
Assay: Selectivity index, ratio of CC50 for human MT4 cells to EC50 for HIV1 harboring reverse transcriptase Y188L mutant
Format: toxicity
Conditions: read-out: Ratio CC50/EC50
Procedure, shortened: as §1

Compound `CC(=O)Cn1cc(CNC(=O)c2cnc(Nc3ccc(C#N)cc3)cc2Oc2c(C)cc(C)cc2C)nn1` has a selectivity ratio of 6.

System: Human immunodeficiency virus 1
Assay: Resistance factor, ratio of EC50 for HIV1 harboring reverse transcriptase F227L/V106A mutant to EC50 for wild-type HIV-1 3B
Format: functional
Conditions: not given
Procedure, shortened: as §2

In order of rising “Ratio EC50” value:
1. CC(=O)Cn1cc(CNC(=O)c2cnc(Nc3ccc(C#N)cc3)cc2Oc2c(C)cc(C)cc2C)nn1  20.3
2. CC(C)Nc1cccnc1N1CCN(C(=O)c2cc3cc(NS(C)(=O)=O)ccc3[nH]2)CC1 [DELAVIRDINE]  59.7

System: Human immunodeficiency virus 1
Assay: Resistance factor, ratio of EC50 for HIV1 harboring reverse transcriptase K103N mutant to EC50 for wild-type HIV-1 3B
Format: functional
Conditions: not given
Procedure, shortened: as §2

In order of rising “Ratio EC50” value:
1. CC(=O)Cn1cc(CNC(=O)c2cnc(Nc3ccc(C#N)cc3)cc2Oc2c(C)cc(C)cc2C)nn1  9
2. CC(C)Nc1cccnc1N1CCN(C(=O)c2cc3cc(NS(C)(=O)=O)ccc3[nH]2)CC1 [DELAVIRDINE]  78.9

System: Human immunodeficiency virus 1
Assay: Antiviral activity against HIV1 harboring reverse transcriptase L100I mutant infected in human MT4 cells assessed as inhibition of viral replication after 5 days by MTT assay
Format: functional, organism-based
Conditions: Human immunodeficiency virus 1, MT4, 120 h

In order of falling EC50:
1. CC(C)Nc1cccnc1N1CCN(C(=O)c2cc3cc(NS(C)(=O)=O)ccc3[nH]2)CC1 [DELAVIRDINE]  2540 nM
2. CC(=O)Cn1cc(CNC(=O)c2cnc(Nc3ccc(C#N)cc3)cc2Oc2c(C)cc(C)cc2C)nn1  1000 nM
3. Cc1cn([C@H]2C[C@H](N=[N+]=[N-])[C@@H](CO)O2)c(=O)[nH]c1=O [ZIDOVUDINE]  5 nM

System: Human immunodeficiency virus 1
Assay: Antiviral activity against HIV1 harboring reverse transcriptase F227L/V106A double mutant infected in human MT4 cells assessed as inhibition of viral replication after 5 days by MTT assay
Format: functional, organism-based
Conditions: Human immunodeficiency virus 1, MT4, 120 h

In order of rising EC50:
1. CC(=O)Cn1cc(CNC(=O)c2cnc(Nc3ccc(C#N)cc3)cc2Oc2c(C)cc(C)cc2C)nn1  590 nM
2. CC(C)Nc1cccnc1N1CCN(C(=O)c2cc3cc(NS(C)(=O)=O)ccc3[nH]2)CC1 [DELAVIRDINE]  2270 nM

System: Human immunodeficiency virus 1
Assay: Resistance factor, ratio of EC50 for HIV1 harboring reverse transcriptase Y188L mutant to EC50 for wild-type HIV-1 3B
Format: functional
Conditions: not given
Procedure, shortened: as §2

In order of falling “Ratio EC50” value:
1. CC(=O)Cn1cc(CNC(=O)c2cnc(Nc3ccc(C#N)cc3)cc2Oc2c(C)cc(C)cc2C)nn1  110.3
2. CC(C)Nc1cccnc1N1CCN(C(=O)c2cc3cc(NS(C)(=O)=O)ccc3[nH]2)CC1 [DELAVIRDINE]  22.1

System: Human immunodeficiency virus 1
Assay: Antiviral activity against HIV1 harboring reverse transcriptase E138K mutant infected in human MT4 cells assessed as inhibition of viral replication after 5 days by MTT assay
Format: functional, organism-based
Conditions: Human immunodeficiency virus 1, MT4, 120 h

In order of falling EC50:
1. CC(C)Nc1cccnc1N1CCN(C(=O)c2cc3cc(NS(C)(=O)=O)ccc3[nH]2)CC1 [DELAVIRDINE]  51 nM
2. CC(=O)Cn1cc(CNC(=O)c2cnc(Nc3ccc(C#N)cc3)cc2Oc2c(C)cc(C)cc2C)nn1  26 nM

System: Human immunodeficiency virus 1
Assay: Antiviral activity against HIV1 harboring reverse transcriptase Y181C mutant infected in human MT4 cells assessed as inhibition of viral replication after 5 days by MTT assay
Format: functional, organism-based
Conditions: Human immunodeficiency virus 1, MT4, 120 h

In order of falling EC50:
1. CC(C)Nc1cccnc1N1CCN(C(=O)c2cc3cc(NS(C)(=O)=O)ccc3[nH]2)CC1 [DELAVIRDINE]  2460 nM
2. CC(=O)Cn1cc(CNC(=O)c2cnc(Nc3ccc(C#N)cc3)cc2Oc2c(C)cc(C)cc2C)nn1  160 nM

System: MT4
Assay: Cytotoxicity against human MT4 cells assessed as decrease in cell viability after 5 days by MTT assay
Format: cell-based
Conditions: mt4, 120 h
Procedure, shortened: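 Mock-infected MT-4 cells, exponentially growing, seeded with compound in culture medium without virus; run in parallel with the antiviral assay. Viability read spectrophotometrically by MTT reduction five days later.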

`CC(=O)Cn1cc(CNC(=O)c2cnc(Nc3ccc(C#N)cc3)cc2Oc2c(C)cc(C)cc2C)nn1` and `Cc1cn([C@H]2C[C@H](N=[N+]=[N-])[C@@H](CO)O2)c(=O)[nH]c1=O` [ZIDOVUDINE] cannot be ordered by CC50: 19400 nM for the first, over 7480 nM for the second.

Source: ChEMBL document CHEMBL4152200, “Targeting the entrance channel of NNIBP: Discovery of diarylnicotinamide 1,4-disubstituted 1,2,3-triazoles as novel HIV-1 NNRTIs with high potency against wild-type and E138K mutant virus” (Eur J Med Chem, 2018)
